Consider 10 molecules from PubChem BioAssay.

A short description of experiment [1]: Her2 expression decrease, cell viability multiplex – SKBR3 breast tumor cells, AlphaScreen, ATP viability, primary screen (AID 461).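 As to Her2 level: lower value means less Her2 protein in the cells.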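 As to viability: percent of carrier control wells set as 100% viability.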 As to conditions: SKBR3 Her2 protein level, 18-24 h, measured here: SKBR3 viability, ATP luminescence, at 10 µM. Background: Bead proximity is the source of the signal in Alpha formats.
For experiment [2], the target named is Receptor tyrosine-protein kinase erbB-2 (Homo sapiens) (UniProt P04626). Described as above. As to conditions: 18-24 h, at 10 µM, stronger effect = lower value.
Receptor tyrosine-protein kinase erbB-2 (Homo sapiens), sequence (P04626 whole entry, looked up): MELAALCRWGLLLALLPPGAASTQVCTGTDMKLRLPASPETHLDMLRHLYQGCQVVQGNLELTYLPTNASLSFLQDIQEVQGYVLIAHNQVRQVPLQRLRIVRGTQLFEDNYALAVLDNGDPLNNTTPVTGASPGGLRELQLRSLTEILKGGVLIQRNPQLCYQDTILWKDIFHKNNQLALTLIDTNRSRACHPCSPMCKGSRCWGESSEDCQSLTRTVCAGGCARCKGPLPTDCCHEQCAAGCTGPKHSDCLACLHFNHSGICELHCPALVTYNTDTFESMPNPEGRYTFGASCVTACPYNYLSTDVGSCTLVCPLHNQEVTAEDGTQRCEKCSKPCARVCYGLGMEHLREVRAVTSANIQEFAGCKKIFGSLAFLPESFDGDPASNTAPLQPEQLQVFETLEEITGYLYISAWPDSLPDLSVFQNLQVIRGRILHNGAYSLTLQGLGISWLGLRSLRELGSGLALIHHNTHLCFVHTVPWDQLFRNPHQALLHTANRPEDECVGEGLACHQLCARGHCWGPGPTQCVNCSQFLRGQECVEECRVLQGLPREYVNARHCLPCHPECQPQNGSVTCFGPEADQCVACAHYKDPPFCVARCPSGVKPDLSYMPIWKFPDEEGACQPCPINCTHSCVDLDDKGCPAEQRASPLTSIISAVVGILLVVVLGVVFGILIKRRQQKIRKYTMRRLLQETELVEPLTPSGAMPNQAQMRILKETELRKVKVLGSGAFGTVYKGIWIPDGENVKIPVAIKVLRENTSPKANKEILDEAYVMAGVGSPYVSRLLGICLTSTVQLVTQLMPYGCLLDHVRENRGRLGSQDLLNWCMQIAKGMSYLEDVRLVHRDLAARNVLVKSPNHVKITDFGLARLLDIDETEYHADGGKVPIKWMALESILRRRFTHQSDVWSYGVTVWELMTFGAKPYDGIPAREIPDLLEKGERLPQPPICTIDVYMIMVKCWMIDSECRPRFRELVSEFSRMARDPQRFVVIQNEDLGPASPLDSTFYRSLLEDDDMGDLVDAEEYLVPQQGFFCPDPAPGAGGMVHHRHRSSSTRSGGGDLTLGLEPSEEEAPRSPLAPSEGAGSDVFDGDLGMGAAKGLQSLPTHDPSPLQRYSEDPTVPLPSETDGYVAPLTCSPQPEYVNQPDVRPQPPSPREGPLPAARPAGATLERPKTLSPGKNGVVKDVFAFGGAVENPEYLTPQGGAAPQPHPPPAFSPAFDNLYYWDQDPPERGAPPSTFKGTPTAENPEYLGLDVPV
Experiment [3] is described as follows: reduced viability of SK-BR-3 breast cancer cells – cell-based, 24 h, human, pilot screen (AID 572;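 active = viability at or below 10% of carrier control in both of two separate runs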;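 also: compound exposure lasted between 18 and 24 h rather than exactly 24 h; 100% = carrier-treated control wells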). As to conditions: SK-BR-3 viability, CellTiter-Glo luminescence, at 10 µM, stronger effect = lower value. A general note: ATP-based viability assays read luminescence as a measure of living cells.
The nature of experiment [4]: HUVEC growth inhibition – cell-based, human, primary screen (AID 575;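 active = viability at or below 30% in both replicate assays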;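 also: 100% = median of untreated cell wells with 0.1% DMSO on each plate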). As to conditions: HUVEC proliferation, CellTiter-Glo luminescence, 72 h; at 10 µM; stronger effect = lower value. An outline of the steps:
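Test system: primary human umbilical vein endothelial cells. Quantity: 1250 cells/well. Compound: single 10 µM dose, 0.1% DMSO, from 5x medium stock. Timing: 72 h treatment at 37 °C. Detection: ATP-based CellTiter-Glo luminescent read. Benchmarks: vehicle and MePR control wells. Format: 384-well plates coated with collagen.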

A short description of experiment [5]: H69AR cell proliferation blockers – human, duplicate replicates, primary screen (AID 580;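 active = viability at or under a set limit in both replicates, limit being median viability minus 3 SD, cut at about 48% in these data, passing the limit was not always enough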;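 also: 100% = mean luminescence of untreated wells and 0% = no signal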). As to conditions: H69AR lung tumor cells viability, ATP luminescence, 72 h; at 10 µM; stronger effect = lower value.
Experiment [6] can be described thus: MRP1 drug-resistance reversers in H69AR cells – cell-based, doxorubicin co-treatment, pilot screen (AID 601;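 active = viability loss from added drug above about 55%, and viability with drug at most 40%, in both replicates, limit read from the data, passing the limit was not always enough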). As to conditions: CellTiter-Glo, 72 h, at 10 µM; for differential viability (reversal): stronger effect = higher value.
A short description of experiment [7]: yeast transport mutant growth inhibition pilot in 384-well plates, post-Golgi transport modulator project (AID 636; in the data active = inhibition above about 31%). As to conditions: absorbance 615 nm, about 18 h, stronger effect = higher value.
Experiment [8] is described as follows: growth suppression of yeast trafficking mutant, preliminary HTS, modulators of trafficking downstream of Golgi apparatus project, 1536-format plate, OD 615 nm (AID 637; in the data active = inhibition above about 30%). As to conditions: yeast transport mutant growth, absorbance 615 nm, 18 h; stronger effect = higher value.
[9] abbreviates: H69AR cells + 2 uM doxorubicin, measured here: viability with 2 uM doxorubicin, stronger effect = lower value.
Where [10] appears, read: H69AR cells, compound alone cytotoxicity.

Calls of active or inactive are those of the source.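 The calls were made as follows, unless noted: active = Her2 level under about 52% in both replicate screens, with viability over 70% of control (limit read from the data); inconclusive = Her2 under the limit in one screen only, or viability under 70%; inactive = Her2 level above the set limit.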

`O=C(CSc1ncn[nH]1)c1ccco1`: the viability (usually a read-out of living cells in per cent, often relative to untreated cells) in experiment [1] was 120%; in experiment [3], 120% (inactive); in experiment [4] it was 95.9% (inactive); in experiment [5] it was 94.7% (inactive); in experiment [6] (setting [9]), 98.5%; in experiment [6] (setting [10]), 94.7%. Besides, the Her2 level in experiment [2] was 92% (inactive). Besides, the differential viability (reversal) in experiment [6] (H69AR cells + 2 uM doxorubicin) is -3.81% (inactive). The values for the inhibition in experiment [7] and in experiment [8] were -1.56% (inactive) and 0.33% (inactive), respectively.
With `Cc1cc(O)c(C2(C(F)(F)F)NCCNC2=O)cc1C` (stereo not given), the viability was 100% in experiment [1]; 100% (inactive) in experiment [3]; 99.5% (inactive) in experiment [4]; 98.8% (inactive) in experiment [5]; 91.7% in experiment [6] (setting [9]); 98.8% in experiment [6] (setting [10]). Also, the Her2 level in experiment [2] was 96% (inactive). The differential viability (reversal) in experiment [6] (H69AR cells + 2 uM doxorubicin) is 7.08% (inactive). Besides, the inhibition (commonly the change of the read-out against control, counted positive when it falls) is -4.61% (inactive) in experiment [7] and -0.32% (inactive) in experiment [8].
Turning to `COc1ccc(-c2nnc(SCCC(=O)O)n2-c2ccccc2)cc1`, the viability was 113% in experiment [1]; 113% (inactive) in experiment [3]; 96.1% (inactive) in experiment [4]; 95.2% (inactive) in experiment [5]; 97.3% in experiment [6] (setting [9]); 95.2% in experiment [6] (setting [10]). Moreover, in experiment [2], the Her2 level was 96.5% (inactive). In addition, in experiment [6] (H69AR cells + 2 uM doxorubicin), the differential viability (reversal) was -2.17% (inactive). For the same molecule, the inhibition in experiment [7] was -0.53% (inactive); in experiment [8], -0.49% (inactive).
With `COc1ccc(NC(C)=O)cc1NC(=O)CN1CCN(c2ccccn2)CC1`, the viability in experiment [1] was 96%; in experiment [3], 96% (inactive); in experiment [4], 96% (inactive); in experiment [5] it was 85.6% (inactive); in experiment [6] (setting [9]), 79.8%; in experiment [6] (setting [10]) it was 85.6%. Besides, the Her2 level in experiment [2] is 116% (inactive). In experiment [6] (H69AR cells + 2 uM doxorubicin), the differential viability (reversal) is 5.82% (inactive). For the same molecule, the inhibition in experiment [7] was -1.87% (inactive); in experiment [8] it was -7.9% (inactive).
`Cc1ccc(CCNC(=O)C2CCN(S(=O)(=O)c3c(C)nn(C)c3C)CC2)cc1`: the viability in experiment [1] is 103%; in experiment [3], 103% (inactive); in experiment [4], 114% (inactive); in experiment [5] it was 89% (inactive); in experiment [6] (setting [9]), 96.1%; in experiment [6] (setting [10]) it was 89%. The Her2 level in experiment [2] was 115% (inactive). In addition, the differential viability (reversal) in experiment [6] (H69AR cells + 2 uM doxorubicin) was -7.15% (inactive). Also, the inhibition was -1.92% (inactive) in experiment [7] and -2% (inactive) in experiment [8].
Consider `C[C@@H]1C[C@H](O)c2cc(Cl)ccc2N1`, for which the viability in experiment [1] is 104%; in experiment [3] it was 104% (inactive); in experiment [4], 86.1% (inactive); in experiment [5], 87.1% (inactive); in experiment [6] (setting [9]) it was 79.4%; in experiment [6] (setting [10]) it was 87.1%. Moreover, the Her2 level in experiment [2] was 88.5% (inactive). In experiment [6] (H69AR cells + 2 uM doxorubicin), the differential viability (reversal) was 7.69% (inactive). The inhibition in experiment [7] was -5.84% (inactive); in experiment [8], -3.33% (inactive).
Turning to `Cc1cc(NC(=O)c2ccccc2Oc2ccccc2)no1`, the viability in experiment [1] was 97%; in experiment [3], 97% (inactive); in experiment [4], 93.5% (inactive); in experiment [5], 110% (inactive); in experiment [6] (setting [9]) it was 93.5%; in experiment [6] (setting [10]), 110%. Besides, the Her2 level in experiment [2] is 92.5% (inactive). In addition, in experiment [6] (H69AR cells + 2 uM doxorubicin), the differential viability (reversal) was 16.8% (inactive). In addition, the inhibition in experiment [7] was -5.33% (inactive); in experiment [8], 2.42% (inactive).
On to `CCn1c(=O)c(C(=O)Nc2cccnc2)c(O)c2ccccc21`, for which the viability in experiment [1] is 103%; in experiment [3] it was 103% (inactive); in experiment [4] it was 113% (inactive); in experiment [5] it was 67.7% (inactive); in experiment [6] (setting [9]) it was 91.9%; in experiment [6] (setting [10]), 67.7%. Also, the Her2 level in experiment [2] was 84.5% (inactive). In addition, the differential viability (reversal) in experiment [6] (H69AR cells + 2 uM doxorubicin) is -24.2% (inactive). The inhibition in experiment [7] was -0.93% (inactive); in experiment [8], 100% (active).
Consider `O=C(CSc1nnnn1C1CCCC1)Nc1cccc(NC(=O)c2ccco2)c1`, for which the viability in experiment [1] is 91.5%; in experiment [3], 91.5% (inactive); in experiment [4] it was 96.7% (inactive); in experiment [5], 110% (inactive); in experiment [6] (setting [9]), 97%; in experiment [6] (setting [10]) it was 110%. The Her2 level in experiment [2] is 98.5% (inactive). Further, the differential viability (reversal) in experiment [6] (H69AR cells + 2 uM doxorubicin) was 13.4% (inactive). The inhibition was -0.39% (inactive) in experiment [7] and -2.17% (inactive) in experiment [8].
Consider `O=C1CC(=O)N(Cc2cccs2)C(=O)N1`, for which the viability in experiment [1] was 93.5%; in experiment [3], 93.5% (inactive); in experiment [4], 103% (inactive); in experiment [5], 101% (inactive); in experiment [6] (setting [9]), 94%; in experiment [6] (setting [10]), 101%. In addition, the Her2 level in experiment [2] is 99% (inactive). The differential viability (reversal) in experiment [6] (H69AR cells + 2 uM doxorubicin) is 6.82% (inactive). The values for the inhibition in experiment [7] and in experiment [8] were -2.76% (inactive) and -3.82% (inactive), respectively.
